The source of these data is ChEMBL document CHEMBL1938299, “Quinolinone-based agonists of S1P₁: use of a N-scan SAR strategy to optimize in vitro and in vivo activity” (Bioorg Med Chem Lett, 2012).

For series [1], the system named is Rattus norvegicus. As to the kind of experiment: Immunosuppressive activity in Lewis rat assessed as reduction in circulating peripheral lymphocyte count at 30 mg/kg, po after 24 hrs relative to control. Type of series: functional. Set-up: scale not given: the % may be the effect or the level left.
Series [2] can be described thus: Plasma concentration in Lewis rat at 30 mg/kg, po after 24 hrs. The class given is ADME, organism-based. Set-up: dose 30 mg/kg, route oral.
Series [3] deals with T1, Sphingosine 1-phosphate receptor 3 (Homo sapiens, UniProt Q99500). The series is described as follows: Agonist activity at human S1P3 receptor expressed in CHO-K1 cells co-expressing Gq/i5 G-protein assessed as calcium mobilization by FLIPR assay. The class given is functional, cell-based.
In series [4] the target is T2, Sphingosine 1-phosphate receptor 1 (Homo sapiens, UniProt P21453). As to the kind of experiment: Agonist activity at human S1P1 receptor expressed in human U2OS cells co-expressing eGFP assessed as receptor internalization into cytoplasm using Hoechst dye staining relative to 1-(4-(6-benzylbenzofuran-2-yl)-3- fluorobenzyl)azetidine-3-carboxylic acid. Type of series: functional, cell-based.

The target of series [5] is T2, Sphingosine 1-phosphate receptor 1. The series is described as follows: Agonist activity at human S1P1 receptor expressed in human U2OS cells co-expressing eGFP assessed as receptor internalization into cytoplasm using Hoechst dye staining. The class given is functional, cell-based.
The nature of series [6]: Solubility of the compound in 0.010 M aqueous hydrogen chloride at pH 7.4. The conditions noted are these: in the assay text read “hydrogen chloride” for “hydrogen chloride at pH 7.4”. The class given is physicochemical. The gist of the method: (§1)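 Compound solubility measured separately in 0.010 M aqueous HCl, in PBS at pH 7.4, and in simulated intestinal fluid.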
Series [7] is described as follows: Solubility of the compound in phosphate-buffered saline at pH 7.4. Type of series: physicochemical. In outline:
as §1

Series [8] is described as follows: Solubility of the compound in simulated intestinal fluid at pH 7.4. The class given is physicochemical. In outline:
as §1

Series [9] is described as follows: Apparent permeability of the compound in pig LLC-PK1 cells. Type of series: ADME, cell-based, Sus scrofa. In outline:
(§2)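 LLC-PK1 porcine proximal tubule cell monolayers; apparent permeability (Papp) of test compound through the cells measured, along with efflux ratio.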

A short description of series [10]: Efflux ratio of permeability in pig LLC-PK1 cells. Type of series: ADME, cell-based, Sus scrofa. The gist of the method: as §2
Series [11] in a line: Intrinsic clearance in rat liver microsomes assessed per mg of protein after 30 mins. The class given is ADME, Microsome. The note with it: read-out: CLH. In outline: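 Test compound incubated with rat liver microsomes for 30 min. Percent turnover measured and used to estimate intrinsic clearance.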
The subject of series [12] is Rattus norvegicus. The series is described as follows: Immunosuppressive activity in Lewis rat assessed as reduction in circulating peripheral lymphocyte count at 1 mg/kg, po after 24 hrs relative to control. Type of series: functional. Set-up: scale not given: the % may be the effect or the level left. The gist of the method:
(§3)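 Female Lewis rats (N = 5/group) given a single oral dose (0.30, 1.0 or 3.0 mg/kg) in 20% Captisol or HPBCD, 1% HPMC, 1% Pluronic F68, pH 2.0 with MSA. At 24 h, blood lymphocytes were counted as percent of vehicle control and total plasma compound measured. Significance by ANOVA/Dunnett's test versus vehicle.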

The nature of series [13]: Plasma concentration in Lewis rat at 1 mg/kg, po after 24 hrs. Type of series: ADME, organism-based. Set-up: dose 1 mg/kg, route oral. In outline: as §3
Series [14] can be described thus: Plasma protein binding in rat. The note with it: read-out: PPB (converted). The class given is ADME, cell-free. In outline: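 Rat plasma protein binding measured in vitro, with bound and free compound separated by ultracentrifugation; reported as percent bound.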
Series [15] concerns Rattus norvegicus. The series is described as follows: (§4) Clearance in Sprague-Dawley rat at 1 mg/kg, iv. Type of series: ADME, organism-based. Set-up: dose 1 mg/kg, route intravenous. The note with it: in vivo. The gist of the method: (§5)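 Single intravenous dose of 1 mg/kg in DMSO vehicle to male Sprague–Dawley rats (N = 3/group). Clearance, steady-state volume of distribution and half-life were determined from plasma levels.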

A short description of series [16]: Volume of distribution at steady state in Sprague-Dawley rat at 1 mg/kg, iv. Type of series: ADME, organism-based. The note with it: in vivo, read-out: Vdss. Set-up: dose 1 mg/kg, route intravenous. In outline: as §5
Series [17] in a line: Half life in Sprague-Dawley rat at 1 mg/kg, iv. Type of series: ADME, organism-based. Set-up: dose 1 mg/kg, route intravenous. The conditions noted are these: in vivo. The gist of the method:
as §5

The subject of series [18] is Rattus norvegicus. The series is described as follows: (§6) AUC (0 to 24 hrs) in Sprague-Dawley rat at 3 mg/kg, po. The class given is ADME, organism-based, Plasma. Set-up: time < 24 hr, dose 3 mg/kg, route oral. The note with it: in vivo, 24 h.
Series [19] has as its system Rattus norvegicus. The series is described as follows: (§7) Oral bioavailability in Sprague-Dawley rat at 3 mg/kg. The class given is ADME, organism-based. The conditions noted are these: in vivo. In outline: (§8)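 Bioavailability in male Sprague–Dawley rats (N = 3/group), calculated from AUC0–∞ values obtained after a 1 mg/kg iv dose (DMSO vehicle) and a 3 mg/kg po dose (20% Captisol, 1% HPMC, 1% pluronic F68, pH 2.0 with MSA).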

Series [20] is described as follows: AUC (0 to 24 hrs) in Sprague-Dawley rat at 100 mg/kg, po. Type of series: ADME, organism-based. The conditions noted are these: plasma. Set-up: time < 24 hr, dose 100 mg/kg, route oral.
Series [21] is described as follows: Plasma concentration in Lewis rat at 0.3 mg/kg, po after 24 hrs. The class given is ADME, organism-based. Set-up: dose 0.3 mg/kg, route oral. In outline: as §3
Series [22] in a line: Plasma concentration in Lewis rat at 3 mg/kg, po after 24 hrs. Set-up: dose 3 mg/kg, route oral. The class given is ADME, organism-based. In outline: as §3
The subject of series [23] is Rattus norvegicus. As to the kind of experiment: Immunosuppressive activity in po dosed Lewis rat assessed as reduction in circulating peripheral lymphocyte count after 24 hrs. The class given is functional, organism-based. The gist of the method:
as §3

The subject of series [24] is Rattus norvegicus. The series is described as follows: Immunosuppressive activity in Lewis rat assessed as reduction in circulating peripheral lymphocyte count at 3 mg/kg, po after 24 hrs relative to control. Type of series: functional. Set-up: scale not given: the % may be the effect or the level left. In outline: as §3
Series [25] relates to Rattus norvegicus. As to the kind of experiment: Ratio of AUC (0 to 24 hrs) at 100 mg/kg, po to AUC (0 to 24 hrs) at 3 mg/kg, po in Sprague-Dawley rat. The class given is ADME, organism-based. The note with it: in vivo. In outline: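 Male Sprague–Dawley rats (N = 3/group) each received a single oral dose of 3 or 100 mg/kg, in 20% Captisol, 1% HPMC, 1% Pluronic F68, adjusted to pH 2.0 with MSA.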

A short description of series [26]: as §4. Type of series: ADME, organism-based. Set-up: dose 1 mg/kg, route intravenous. The note with it: Sprague-Dawley, in vivo. In outline: as §5
Series [27] in a line: as §6. The class given is ADME, organism-based, Plasma. Set-up: time < 24 hr, dose 3 mg/kg, route oral. The conditions noted are these: Sprague-Dawley, plasma.
A short description of series [28]: as §7. The conditions noted are these: Sprague-Dawley, in vivo. The class given is ADME, organism-based. In outline:
as §8

Series [29] has as its target T1, Sphingosine 1-phosphate receptor 3. As to the kind of experiment: Agonist activity at human S1P3 receptor expressed in CHO-K1 cells co-expressing Gq/i5 G-protein assessed as calcium mobilization by FLIPR assay relative to S1P. Type of series: functional, cell-based. The gist of the method:
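Ca2+ mobilization in CHO-K1 cells expressing hS1P3 and a chimeric Gq/i5 G-protein. Efficacy expressed as % relative to S1P; compounds not reaching >10% of control activity reported as greater than the highest concentration tested.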
(In general: A change in cytosolic calcium serves as a functional read-out for many receptors and channels.)

In brackets after ≈: the same amount, converted by molar mass.

T1 sequence (Q99500 whole entry): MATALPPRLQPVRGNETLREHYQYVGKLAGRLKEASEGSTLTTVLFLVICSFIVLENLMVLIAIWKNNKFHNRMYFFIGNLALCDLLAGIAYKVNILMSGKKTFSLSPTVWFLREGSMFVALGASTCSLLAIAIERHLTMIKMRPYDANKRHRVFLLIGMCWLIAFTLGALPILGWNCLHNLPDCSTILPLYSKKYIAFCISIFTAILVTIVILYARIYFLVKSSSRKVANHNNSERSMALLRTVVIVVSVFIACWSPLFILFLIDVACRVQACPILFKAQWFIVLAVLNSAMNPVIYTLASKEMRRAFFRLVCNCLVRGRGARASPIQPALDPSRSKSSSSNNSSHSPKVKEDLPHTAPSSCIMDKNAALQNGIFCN
T2 sequence (P21453 whole entry): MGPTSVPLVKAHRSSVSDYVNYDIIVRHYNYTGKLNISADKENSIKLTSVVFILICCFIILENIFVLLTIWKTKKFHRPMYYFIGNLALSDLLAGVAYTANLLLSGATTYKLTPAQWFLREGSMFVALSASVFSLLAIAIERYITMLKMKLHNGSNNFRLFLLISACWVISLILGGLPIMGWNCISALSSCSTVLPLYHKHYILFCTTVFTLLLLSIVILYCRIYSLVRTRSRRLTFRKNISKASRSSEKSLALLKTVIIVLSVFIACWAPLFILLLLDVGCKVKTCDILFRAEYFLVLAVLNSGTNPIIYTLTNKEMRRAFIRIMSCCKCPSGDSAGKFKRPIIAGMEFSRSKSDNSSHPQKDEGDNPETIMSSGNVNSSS

Turning to `FC(F)(F)c1cccc(-c2noc(-c3cc(-c4ccccc4)c(C(F)(F)F)s3)n2)c1`, the Activity in [1] is reported as -66%. The concentration at 24 h in series [2] was found to be 1100 ng/mL. The EC50 (as a rule, the concentration needed to bring the measured effect to its halfway point) in series [3] was above 25000 nM. Moreover, in [4], the Efficacy worked out at 86%.

As for `Cn1cc(C(=O)Nc2ccc(-c3ccccc3)c(C(F)(F)F)c2)c(=O)c2cnccc21`, the concentration for a half-maximal effect (EC50) was 24 nM in series [5] and above 2500 nM in series [3]. In addition, the solubility (commonly how much of the substance goes into solution per volume) in series [6] was below 1 µg/mL; in series [7] it was below 1 µg/mL; in [8], 4.9 µg/mL (≈ 11.6 µM). The Papp (as a rule, the rate of passage across a membrane or cell layer, normalised by area and donor concentration) in [9] was 5.7 ×10⁻⁶ cm/s. Moreover, in series [10], the efflux ratio (in general, a quotient of directional permeabilities that is used to spot active efflux) worked out at 0.8. Also, in [11], the microsomal CLint is below 14 µL/min/mg. Besides, the Activity is -64% in series [12], “Dose-dependent effect” in [23] and -64% in [24]. The concentration at 24 h in series [13] is 350 ng/mL; in [21] it was 96 ng/mL; in series [22] it was 1100 ng/mL. The fraction unbound in [14] is 0.08. The same molecule returned a CL in series [15] of 2.67 mL/min/kg. For the same molecule, the Vd in series [16] worked out at 9.2 L/kg. Moreover, the half-life – broadly, how long it takes for the measured level to halve – in series [17] was 41 h. Besides, in series [18], the exposure (AUC) (as a rule, the area under the concentration-time curve, a measure of exposure) turned out to be 5100 ng·h/mL. Also, the F in series [19] came out at 95%. In addition, the AUC(0-t) (in general, exposure summed from dosing to a finite time, without extrapolation to infinity) at 24 h in series [20] was determined as 31000 ng·h/mL. For the same molecule, in series [4], the Efficacy was 100%. Further, in series [25], the “Ratio AUC” value is 6.

For the molecule `Cn1cc(C(=O)Nc2ccc(-c3ccccc3)c(C(F)(F)F)n2)c(=O)c2cnccc21`, the figures for the half-maximal effective concentration (EC50) in series [5] and in [3] were 20 nM and above 2500 nM, respectively. In addition, the solubility in series [6] was below 1 µg/mL; in [7], 2.4 µg/mL (≈ 5.66 µM); in series [8], 10 µg/mL (≈ 23.6 µM). Also, the Papp in [9] was 6.7 ×10⁻⁶ cm/s. Also, the efflux ratio in [10] was found to be 1. In addition, in [11], the microsomal CLint is below 14 µL/min/mg. Further, the Activity in series [12] is -67%; in series [23] it was “Dose-dependent effect”; in series [24] it was -76%. Also, the concentration at 24 h was found to be 130 ng/mL in [13], 47 ng/mL in series [21] and 640 ng/mL in [22]. In addition, in [14], the fraction unbound was 0.02. In addition, the clearance (as a rule, the rate of elimination divided by the concentration) in series [26] was 2.5 mL/min/kg. Further, in series [16], the Vd was 5.1 L/kg. The molecule further gave a half-life in series [17] of 24 h. In addition, the AUC(0-t) at 24 h was determined as 12000 ng·h/mL in [27] and 130000 ng·h/mL in series [20]. Also, the bioavailability in series [28] stood at 110%. Also, in [4], the Efficacy turned out to be 120%. Besides, the “Ratio AUC” value in series [25] came to 11.

`Cn1cc(C(=O)Nc2ccc(-c3ccccc3)c(C(F)(F)F)c2)c(=O)c2ccccc21`: the half-maximal effective concentration (EC50) came out at 70 nM in series [5] and 1500 nM in series [3]. Further, the solubility in series [6] was 1.3 µg/mL (≈ 3.08 µM); in [7] it was below 1 µg/mL; in series [8] it was 11 µg/mL (≈ 26 µM). Further, the Papp in series [9] is 1.2 ×10⁻⁶ cm/s. Also, in series [10], the efflux ratio was 0.4. In addition, the microsomal CLint in series [11] is below 14 µL/min/mg. Also, the Activity in [12] is -3%; in [23], “Dose-dependent effect”; in series [24], -51%. For the same molecule, the concentration at 24 h in series [13] worked out at 18 ng/mL; in series [21], 5.5 ng/mL; in series [22], 48 ng/mL. Further, in series [14], the fraction unbound is 0.03. The clearance in series [26] is 15.5 mL/min/kg. For the same molecule, the Vd in series [16] came out at 11 L/kg. For the same molecule, the half-life in series [17] was 15 h. In addition, the AUC(0-t) at 24 h in series [27] was found to be 1200 ng·h/mL; in series [20], 5800 ng·h/mL. The bioavailability in [28] was 60%. For the same molecule, the Efficacy amounted to 110% in [4] and 92% in series [29]. Moreover, the “Ratio AUC” value in [25] is listed as 4.7.
